# Reference: PMC3356170 (International Journal of Nanomedicine, 2012)
# What was measured:
# [1] = Pharmacokinetics of two formulations in rats; type: in vivo, Sprague-Dawley (SD) rats
# Procedure, shortened: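 SD rats (N = 6 per group) received 5 mg/kg intravenously or orally, dissolved in 0.9% NaCl. Blood was taken at set time points and centrifuged (3500 rpm, 10 min). Plasma (180 μL) was mixed with cantharidin internal standard and methanol (800 μL) and spun at 10,000 rpm for 10 min. NCTD was measured by LC-MS/MS (C18, 35°C; MRM m/z 185.0→141.1) against matrix-matched calibration from 0.1025 to 10.25 μg/mL, using peak-area ratio to internal standard. Group means gave parameters.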
# [2] = Tissue distribution and elimination in mice; type: in vivo, ICR mice; details: after intravenous administration (table title)
# Procedure, shortened: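 ICR mice (six per group) were used. Blood was drawn from the eye socket vein at each sampling time. After cervical dislocation, heart, liver, kidney, spleen and lung were excised, rinsed in saline, blotted and weighed. Bile was taken from the gall bladder by syringe. Tissues and fluids were homogenized and processed as for plasma. NCTD was quantified by LC-MS/MS.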
# [3] = Survival time and urine output of dosed rats; type: in vivo
# [4] = intravenous administration (5 mg/kg), N = 6, mean ± SD
# [5] = oral administration (5 mg/kg), N = 6, mean ± SD
structure (smiles),measurement,setting,value
"O=C1OC(=O)[C@H]2[C@@H]1[C@@H]1CC[C@H]2O1 [NCTD, Norcantharidin]",AUC0-t,[1]; [4],9.79 ± 1.26 µg·h/mL
same,AUC0-∞,[1]; [4],10.77 ± 2.34 µg·h/mL
same,CL,[1]; [4],0.12 ± 0.02 L/h
same,MRT,[1]; [4],0.34 ± 0.10 h
same,Vd,[1]; [4],0.82 ± 0.45 L/kg
same,t1/2(α) distribution half-life,[1]; [4],0.26 ± 0.06 h
same,t1/2(β),[1]; [4],2.63 ± 0.82 h
same,AUC0-t,[1]; [5],3.85 ± 0.66 µg·h/mL
same,AUC0-∞,[1]; [5],3.87 ± 0.69 µg·h/mL
same,CL,[1]; [5],0.32 ± 0.05 L/h
same,Cmax,[1]; [5],1.21 ± 0.23 µg/mL
same,MRT,[1]; [5],5.49 ± 4.58 h
same,Tmax,[1]; [5],1.50 ± 0.44 h
same,Vd,[1]; [5],9.48 ± 6.59 L/kg
same,t1/2(a),[1]; [5],0.56 ± 0.43 h
same,t1/2(α),[1]; [5],0.72 ± 0.68 h
same,t1/2(β),[1]; [5],5.08 ± 4.79 h
same,oral bioavailability,"[1]; oral versus intravenous administration, 5 mg/kg",39.3%
same,Te (targeted efficiency),[2]; Bile,2.33
same,Te (targeted efficiency),[2]; Blood,30.74
same,Te (targeted efficiency),[2]; Heart,14.99
same,Te (targeted efficiency),[2]; Kidney,11.72
same,Te (targeted efficiency),[2]; Liver,10.07
same,Te (targeted efficiency),[2]; Lung,22.72
same,Te (targeted efficiency),[2]; Spleen,7.44
same,survival time of rats,[3]; NCTD group,about 24 hours
same,urine output compared with normal rats,[3]; after dosing,one-third of normal
